What was measured:
[1] = biological target: Cyclin-dependent kinase 13 (Homo sapiens) (UniProt Q14004); experiment: Binding affinity to wild-type human partial length CDC2L5 (H675 to S1054 residues) expressed in mammalian expression system assessed as residual binding level at 1 uM by Kinomescan method relative to control
[2] = biological target: Ephrin type-A receptor 7 (Homo sapiens) (UniProt Q15375); experiment: Binding affinity to wild-type human partial length EPHA7 (Y608 to S912 residues) expressed in bacterial expression system assessed as residual binding level at 1 uM by Kinomescan method relative to control
[3] = biological target: Receptor tyrosine-protein kinase erbB-3 (Homo sapiens) (UniProt P21860); experiment: Binding affinity to wild-type human partial length ERBB3 (G684 to A987 residues) expressed in mammalian expression system assessed as residual binding level at 1 uM by Kinomescan method relative to control
[4] = biological target: MAP kinase-activated protein kinase 2 (Homo sapiens) (UniProt P49137); experiment: Binding affinity to wild-type human partial length MAPKAPK2 (V48 to D345 residues) expressed in bacterial expression system assessed as residual binding level at 1 uM by Kinomescan method relative to control
[5] = system: Receptor-type tyrosine-protein kinase FLT3 (Homo sapiens), P36888 [K663Q]; experiment: Binding affinity to human partial length FLT3 K663Q mutant (V592 to Y969 residues) expressed in bacterial expression system assessed as residual binding level at 1 uM by Kinomescan method relative to control
In short: (§1)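 Kinome-wide selectivity panel run by the KINOMEscan method, with the test compound at a single concentration of 1 μM. Wild-type and mutant kinases were profiled in the same screen.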

[6] = biological target: Protein-tyrosine kinase 2-beta (Homo sapiens) (UniProt Q14289); experiment: Binding affinity to wild-type human full length PYK2 (M1 to E967 residues) expressed in bacterial expression system assessed as residual binding level at 1 uM by Kinomescan method relative to control
In short: (§2)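 Single-point kinome-wide KINOMEscan binding panel, test compound at 1 μM, run by the provider's standard protocol.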

[7] = system: Epidermal growth factor receptor (Homo sapiens), P00533 [L861Q]; experiment: Binding affinity to human partial length EGFR L861Q mutant (R669 to V1011 residues) expressed in bacterial expression system assessed as residual binding level at 1 uM by Kinomescan method relative to control; in short: as §1
[8] = biological target: MAP kinase-interacting serine/threonine-protein kinase 1 (Homo sapiens) (UniProt Q9BUB5); experiment: Binding affinity to wild-type human full length MKNK1 (M1 to L424 residues) expressed in mammalian expression system assessed as residual binding level at 1 uM by Kinomescan method relative to control; in short: as §2
[9] = biological target: Homeodomain-interacting protein kinase 2 (Homo sapiens) (UniProt Q9H2X6); experiment: Binding affinity to wild-type human partial length HIPK2 (M153 to S564 residues) expressed in mammalian expression system assessed as residual binding level at 1 uM by Kinomescan method relative to control
[10] = biological target: Cyclin-dependent kinase-like 2 (Homo sapiens) (UniProt Q92772); experiment: Binding affinity to wild-type human partial length CDKL2 (M1 to D327 residues) expressed in bacterial expression system assessed as residual binding level at 1 uM by Kinomescan method relative to control
[11] = system: Serine/threonine-protein kinase B-raf (Homo sapiens), P15056 [V600E]; experiment: Binding affinity to human partial length BRAF V600E mutant (S429 to E741 residues) expressed in mammalian expression system assessed as residual binding level at 1 uM by Kinomescan method relative to control
[12] = system: Epidermal growth factor receptor (Homo sapiens), P00533 [UNDEFINED MUTATION]; experiment: Binding affinity to human partial length EGFR L747-S752del/P753S mutant expressed in bacterial expression system assessed as residual binding level at 1 uM by Kinomescan method relative to control; in short: as §1
[13] = biological target: Ephrin type-B receptor 6 (Homo sapiens) (UniProt O15197); experiment: Binding affinity to wild-type human partial length EPHB6 (Q634 to P948 residues) expressed in mammalian expression system assessed as residual binding level at 1 uM by Kinomescan method relative to control
[14] = biological target: Homeodomain-interacting protein kinase 4 (Homo sapiens) (UniProt Q8NE63); experiment: Binding affinity to wild-type human partial length HIPK4 (M1 to V384 residues) expressed in bacterial expression system assessed as residual binding level at 1 uM by Kinomescan method relative to control
[15] = biological target: Mitogen-activated protein kinase kinase kinase 7 (Homo sapiens) (UniProt O43318); experiment: Binding affinity to wild-type human partial length TAK1 (M1 to Q303 residues) expressed in mammalian expression system assessed as residual binding level at 1 uM by Kinomescan method relative to control
[16] = biological target: Serine/threonine-protein kinase ULK1 (Homo sapiens) (UniProt O75385); experiment: Binding affinity to wild-type human partial length ULK1 (M1 to T309 residues) expressed in mammalian expression system assessed as residual binding level at 1 uM by Kinomescan method relative to control
[17] = biological target: Tyrosine-protein kinase TXK (Homo sapiens) (UniProt P42681); experiment: Binding affinity to wild-type human partial length TXK (L238 to W527 residues) expressed in bacterial expression system assessed as residual binding level at 1 uM by Kinomescan method relative to control
[18] = biological target: Atypical kinase COQ8A, mitochondrial (Homo sapiens) (UniProt Q8NI60); experiment: Binding affinity to wild-type human full length ADCK3 (M280 to Q647 residues) expressed in bacterial expression system assessed as residual binding level at 1 uM by Kinomescan method relative to control
[19] = biological target: Tyrosine-protein kinase ZAP-70 (Homo sapiens) (UniProt P43403); experiment: Binding affinity to wild-type human partial length ZAP70 (D20 to G299 residues) expressed in mammalian expression system assessed as residual binding level at 1 uM by Kinomescan method relative to control
[20] = biological target: BMP-2-inducible protein kinase (Homo sapiens) (UniProt Q9NSY1); experiment: Binding affinity to wild-type human partial length BIKE (S34 to N329 residues) expressed in bacterial expression system assessed as residual binding level at 1 uM by Kinomescan method relative to control
[21] = biological target: Activin receptor type-1B (Homo sapiens) (UniProt P36896); experiment: Binding affinity to wild-type human ACVR1B (S187 to I505 residues) expressed in bacterial expression system assessed as residual binding level at 1 uM by Kinomescan method relative to control
[22] = biological target: Mitogen-activated protein kinase kinase kinase 5 (Homo sapiens) (UniProt Q99683); experiment: Binding affinity to wild-type human partial length ASK1 (E648 to S964 residues) expressed in bacterial expression system assessed as residual binding level at 1 uM by Kinomescan method relative to control
[23] = biological target: Tyrosine-protein kinase Blk (Homo sapiens, UniProt P51451); experiment: Binding affinity to wild-type human partial length BLK (G211 to L503 residues) expressed in bacterial expression system assessed as residual binding level at 1 uM by Kinomescan method relative to control
[24] = biological target: Mitogen-activated protein kinase kinase kinase kinase 1 (Homo sapiens) (UniProt Q92918); experiment: Binding affinity to wild-type human full length HPK1 (M1 to R799 residues) expressed in bacterial expression system assessed as residual binding level at 1 uM by Kinomescan method relative to control

Homeodomain-interacting protein kinase 2 (Homo sapiens), sequence (Q9H2X6 whole entry, looked up, the tested form may be a part): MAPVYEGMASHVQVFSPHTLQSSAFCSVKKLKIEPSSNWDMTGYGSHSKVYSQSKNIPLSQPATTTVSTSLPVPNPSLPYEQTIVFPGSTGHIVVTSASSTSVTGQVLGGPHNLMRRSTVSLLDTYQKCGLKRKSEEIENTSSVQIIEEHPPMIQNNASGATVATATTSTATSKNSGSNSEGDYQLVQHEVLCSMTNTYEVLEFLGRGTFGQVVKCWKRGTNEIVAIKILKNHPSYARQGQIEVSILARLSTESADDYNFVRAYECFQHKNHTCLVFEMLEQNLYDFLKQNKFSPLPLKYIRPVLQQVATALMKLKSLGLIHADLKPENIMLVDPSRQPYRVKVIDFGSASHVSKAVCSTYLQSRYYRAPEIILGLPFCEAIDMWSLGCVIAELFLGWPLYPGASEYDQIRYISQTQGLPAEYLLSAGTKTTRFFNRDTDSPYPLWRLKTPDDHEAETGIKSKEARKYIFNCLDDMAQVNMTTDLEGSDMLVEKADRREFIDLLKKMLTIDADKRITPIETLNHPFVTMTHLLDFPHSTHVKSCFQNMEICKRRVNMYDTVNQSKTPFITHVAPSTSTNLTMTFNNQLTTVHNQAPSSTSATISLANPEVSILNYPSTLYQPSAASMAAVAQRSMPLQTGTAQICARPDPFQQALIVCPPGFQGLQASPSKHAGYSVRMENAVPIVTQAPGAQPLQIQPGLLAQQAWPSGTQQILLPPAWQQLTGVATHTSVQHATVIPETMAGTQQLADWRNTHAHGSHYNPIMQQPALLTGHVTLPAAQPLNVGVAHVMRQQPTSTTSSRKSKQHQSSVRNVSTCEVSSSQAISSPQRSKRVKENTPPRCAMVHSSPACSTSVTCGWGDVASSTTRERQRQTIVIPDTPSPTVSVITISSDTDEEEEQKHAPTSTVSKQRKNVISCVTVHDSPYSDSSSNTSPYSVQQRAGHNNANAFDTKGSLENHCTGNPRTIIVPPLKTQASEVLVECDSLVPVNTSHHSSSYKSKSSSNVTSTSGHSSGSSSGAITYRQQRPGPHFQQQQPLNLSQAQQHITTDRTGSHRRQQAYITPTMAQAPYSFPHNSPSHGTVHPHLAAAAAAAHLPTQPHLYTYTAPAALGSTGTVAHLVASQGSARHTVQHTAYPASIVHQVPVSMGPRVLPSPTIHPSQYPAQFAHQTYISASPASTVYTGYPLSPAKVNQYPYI
Protein-tyrosine kinase 2-beta (Homo sapiens), sequence (Q14289 whole entry, looked up, the tested form may be a part): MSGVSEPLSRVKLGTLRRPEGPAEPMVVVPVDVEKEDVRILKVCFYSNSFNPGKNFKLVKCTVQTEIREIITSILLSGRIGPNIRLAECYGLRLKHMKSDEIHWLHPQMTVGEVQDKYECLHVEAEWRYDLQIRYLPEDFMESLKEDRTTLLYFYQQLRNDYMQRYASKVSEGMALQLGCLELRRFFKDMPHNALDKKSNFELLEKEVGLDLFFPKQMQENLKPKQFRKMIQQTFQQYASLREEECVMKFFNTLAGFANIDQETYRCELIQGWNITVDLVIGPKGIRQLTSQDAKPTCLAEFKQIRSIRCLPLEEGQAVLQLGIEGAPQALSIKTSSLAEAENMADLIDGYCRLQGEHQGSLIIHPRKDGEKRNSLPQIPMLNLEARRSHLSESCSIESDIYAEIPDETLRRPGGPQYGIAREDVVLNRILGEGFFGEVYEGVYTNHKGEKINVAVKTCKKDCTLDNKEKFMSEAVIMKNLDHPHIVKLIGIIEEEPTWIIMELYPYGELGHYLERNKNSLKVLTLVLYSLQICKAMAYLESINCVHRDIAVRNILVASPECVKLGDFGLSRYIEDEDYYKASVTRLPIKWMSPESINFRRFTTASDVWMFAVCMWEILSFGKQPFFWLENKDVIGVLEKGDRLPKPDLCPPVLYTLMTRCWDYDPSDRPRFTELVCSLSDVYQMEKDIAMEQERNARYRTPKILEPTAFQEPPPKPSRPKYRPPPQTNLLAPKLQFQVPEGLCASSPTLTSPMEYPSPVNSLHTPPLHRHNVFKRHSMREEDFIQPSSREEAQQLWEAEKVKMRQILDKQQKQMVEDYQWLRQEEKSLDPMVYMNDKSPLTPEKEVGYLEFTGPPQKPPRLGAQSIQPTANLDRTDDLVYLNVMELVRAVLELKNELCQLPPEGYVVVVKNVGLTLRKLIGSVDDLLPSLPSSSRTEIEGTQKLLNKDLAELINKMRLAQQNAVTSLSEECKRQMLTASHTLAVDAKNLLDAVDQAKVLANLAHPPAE
Serine/threonine-protein kinase ULK1 (Homo sapiens), sequence (O75385 whole entry, the tested form may be a part): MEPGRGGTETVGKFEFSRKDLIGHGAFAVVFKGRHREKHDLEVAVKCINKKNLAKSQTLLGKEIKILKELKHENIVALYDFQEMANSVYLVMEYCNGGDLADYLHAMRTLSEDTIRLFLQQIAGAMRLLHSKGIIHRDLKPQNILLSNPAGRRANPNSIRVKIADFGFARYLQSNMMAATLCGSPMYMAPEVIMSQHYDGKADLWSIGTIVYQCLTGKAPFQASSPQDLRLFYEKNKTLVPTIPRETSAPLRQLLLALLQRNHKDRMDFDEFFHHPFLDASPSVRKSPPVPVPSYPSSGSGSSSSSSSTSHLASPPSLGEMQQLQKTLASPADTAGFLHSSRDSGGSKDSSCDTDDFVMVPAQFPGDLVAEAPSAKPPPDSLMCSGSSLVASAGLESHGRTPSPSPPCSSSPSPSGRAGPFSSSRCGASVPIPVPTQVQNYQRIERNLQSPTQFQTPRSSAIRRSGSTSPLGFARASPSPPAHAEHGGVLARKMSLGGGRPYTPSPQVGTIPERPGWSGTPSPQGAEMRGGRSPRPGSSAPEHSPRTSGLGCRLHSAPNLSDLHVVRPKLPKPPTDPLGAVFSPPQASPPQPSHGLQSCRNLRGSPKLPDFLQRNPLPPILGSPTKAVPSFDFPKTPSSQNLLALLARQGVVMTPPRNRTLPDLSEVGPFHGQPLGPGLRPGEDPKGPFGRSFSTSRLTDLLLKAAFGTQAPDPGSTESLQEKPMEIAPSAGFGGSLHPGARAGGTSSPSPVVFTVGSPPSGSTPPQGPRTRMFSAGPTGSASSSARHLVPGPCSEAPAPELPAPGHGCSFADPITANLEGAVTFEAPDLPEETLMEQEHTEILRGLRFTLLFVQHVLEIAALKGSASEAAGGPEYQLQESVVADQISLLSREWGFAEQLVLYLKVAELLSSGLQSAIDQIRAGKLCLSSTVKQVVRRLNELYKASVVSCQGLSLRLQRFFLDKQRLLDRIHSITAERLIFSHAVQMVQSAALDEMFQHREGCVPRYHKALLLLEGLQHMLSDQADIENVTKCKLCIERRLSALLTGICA
Cyclin-dependent kinase-like 2 (Homo sapiens), sequence (Q92772 whole entry, the tested form may be a part): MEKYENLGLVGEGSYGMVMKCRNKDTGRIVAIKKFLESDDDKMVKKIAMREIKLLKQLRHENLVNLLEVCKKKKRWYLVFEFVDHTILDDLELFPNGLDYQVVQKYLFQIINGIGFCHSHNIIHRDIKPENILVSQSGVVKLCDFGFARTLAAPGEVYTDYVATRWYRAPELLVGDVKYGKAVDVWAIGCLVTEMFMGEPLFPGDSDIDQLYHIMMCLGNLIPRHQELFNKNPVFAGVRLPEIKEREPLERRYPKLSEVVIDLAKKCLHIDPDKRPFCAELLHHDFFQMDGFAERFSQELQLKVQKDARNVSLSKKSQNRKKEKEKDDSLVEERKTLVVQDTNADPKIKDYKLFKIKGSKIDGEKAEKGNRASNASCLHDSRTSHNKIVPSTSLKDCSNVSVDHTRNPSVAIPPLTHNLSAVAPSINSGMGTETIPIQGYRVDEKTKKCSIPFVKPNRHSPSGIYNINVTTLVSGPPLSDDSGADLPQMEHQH
Tyrosine-protein kinase ZAP-70 (Homo sapiens), sequence (P43403 whole entry, the tested form may be a part): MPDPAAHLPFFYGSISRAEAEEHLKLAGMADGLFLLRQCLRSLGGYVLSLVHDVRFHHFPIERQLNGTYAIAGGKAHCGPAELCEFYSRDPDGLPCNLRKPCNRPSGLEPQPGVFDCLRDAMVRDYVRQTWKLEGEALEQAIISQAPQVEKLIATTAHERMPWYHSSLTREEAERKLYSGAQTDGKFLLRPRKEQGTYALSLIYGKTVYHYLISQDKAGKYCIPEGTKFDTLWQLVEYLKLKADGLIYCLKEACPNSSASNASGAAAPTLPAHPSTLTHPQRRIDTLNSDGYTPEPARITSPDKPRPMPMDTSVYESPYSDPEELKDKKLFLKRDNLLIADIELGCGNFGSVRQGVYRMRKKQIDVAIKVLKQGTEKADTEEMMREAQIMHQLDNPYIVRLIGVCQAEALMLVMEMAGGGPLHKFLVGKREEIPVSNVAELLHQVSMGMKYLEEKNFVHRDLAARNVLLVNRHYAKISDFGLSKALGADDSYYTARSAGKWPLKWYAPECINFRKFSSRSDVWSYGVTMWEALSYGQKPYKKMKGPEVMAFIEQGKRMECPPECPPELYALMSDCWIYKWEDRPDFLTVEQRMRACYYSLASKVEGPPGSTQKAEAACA
MAP kinase-interacting serine/threonine-protein kinase 1 (Homo sapiens), sequence (Q9BUB5 whole entry, looked up, the tested form may be a part): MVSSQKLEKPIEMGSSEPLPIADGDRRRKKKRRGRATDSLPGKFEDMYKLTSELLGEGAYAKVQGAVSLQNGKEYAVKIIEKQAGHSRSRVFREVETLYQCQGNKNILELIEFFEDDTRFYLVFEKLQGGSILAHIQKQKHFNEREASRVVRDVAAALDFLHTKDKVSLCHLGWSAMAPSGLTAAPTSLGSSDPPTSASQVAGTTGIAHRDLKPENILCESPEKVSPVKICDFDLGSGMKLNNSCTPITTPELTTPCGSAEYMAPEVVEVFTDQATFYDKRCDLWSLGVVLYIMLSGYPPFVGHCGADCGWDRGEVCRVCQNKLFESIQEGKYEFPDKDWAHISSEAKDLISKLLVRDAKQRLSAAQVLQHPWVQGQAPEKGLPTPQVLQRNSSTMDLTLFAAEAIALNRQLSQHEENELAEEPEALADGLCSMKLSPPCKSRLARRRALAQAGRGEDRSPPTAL

C=CC(=O)Nc1cc(Nc2ncc(Cl)c(Nc3ccccc3S(=O)(=O)C(C)C)n2)c(OC)cc1N(C)CCN(C)C showed an Activity [1] of 91%, an Activity [2] of 68% and an Activity [3] of 91%. The Activity [4] was 100%, the Activity [5] was 2.5% and the Activity [6] was 0.5%. For the same compound, the Activity [7] was 2%, the Activity [8] was 90% and the Activity [9] was 94%. The Activity [10] was 93%, the Activity [11] was 88% and the Activity [12] was 0%. The Activity [13] was 15%, the Activity [14] was 9.4% and the Activity [15] was 35%. For the same compound, the Activity [16] was 0.3%, the Activity [17] was 0.65% and the Activity [18] was 100%. It also gave an Activity [19] of 77%, an Activity [20] of 92% and an Activity [21] of 16%. It also gave an Activity [22] of 100%, an Activity [23] of 0.05% and an Activity [24] of 15%.

Reference: ChEMBL document CHEMBL4382192, “Discovery of a potent dual ALK and EGFR T790M inhibitor” (Eur J Med Chem, 2017)
